ChEMBL document CHEMBL4725360, “Optimization of Acetazolamide-Based Scaffold as Potent Inhibitors of Vancomycin-Resistant Enterococcus” (J Med Chem, 2020)
Converted amounts (≈) assume the structure as drawn. The source made the active and inactive calls. The calls are words filed in the database; no cut-off is given here.

Experiments:
Enterococcus faecium [1] = assay: Antibacterial activity against Enterococcus faecium NR-31914 incubated for 18 to 20 hrs under aerobic condition by CLSI protocol based broth microdilution assay; type: functional; details: time hrs 18-20
Outline: (§1)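 Broth microdilution per CLSI. Strains grown aerobically overnight on trypticase soy agar at 37 °C. Inoculum set to 0.5 McFarland, diluted in trypticase soy broth to about 5 × 10⁵ CFU/mL. Agents serially diluted, plates incubated aerobically at 37 °C for 18–20 h. MIC is the lowest concentration with no visible growth. Compound stocks 10 mg/mL in DMSO.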

Enterococcus faecium [2] = assay: Antibacterial activity against Enterococcus faecium NR-32052 incubated for 18 to 20 hrs under aerobic condition by CLSI protocol based broth microdilution assay; type: functional; details: time hrs 18-20; outline: as §1
Enterococcus faecium [3] = assay: Antibacterial activity against Enterococcus faecium NR-31971 incubated for 18 to 20 hrs under aerobic condition by CLSI protocol based broth microdilution assay; type: functional; details: time hrs 18-20; outline: as §1
Enterococcus faecium [4] = assay: Antibacterial activity against Enterococcus faecium NR-31972 incubated for 18 to 20 hrs under aerobic condition by CLSI protocol based broth microdilution assay; type: functional; details: time hrs 18-20; outline: as §1
Enterococcus faecium [5] = assay: Antibacterial activity against Enterococcus faecium NR-31903 incubated for 18 to 20 hrs under aerobic condition by CLSI protocol based broth microdilution assay; type: functional; details: time hrs 18-20; outline: as §1
Enterococcus faecalis [6] = assay: Antibacterial activity against Enterococcus faecalis HM-335 incubated for 18 to 20 hrs under aerobic condition by CLSI protocol based broth microdilution assay; type: functional; details: time hrs 18-20; outline: as §1
Enterococcus faecium [7] = assay: Antibacterial activity against Enterococcus faecium NR-31916 incubated for 18 to 20 hrs under aerobic condition by CLSI protocol based broth microdilution assay; type: functional; details: time hrs 18-20; outline: as §1
Enterococcus faecium [8] = assay: Antibacterial activity against Enterococcus faecium HM968 incubated for 18 to 20 hrs under aerobic condition by CLSI protocol based broth microdilution assay; type: functional; details: time hrs 18-20; outline: as §1
Enterococcus faecium [9] = assay: Bacteriostatic activity against Enterococcus faecium ATCC 700221 assessed as reduction in bacterial burden at 5 times MIC preincubated for 24 hrs followed by replating on soya agar plates and measured after 16 hrs by time-kill assay; type: functional, organism-based
Outline: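 E. faecium ATCC 700221 overnight culture diluted in trypticase soy broth to 3.5 × 10⁶ CFU/mL. […] Samples taken at 2, 4, 6, 8, 12 and 24 h, diluted in PBS and plated on trypticase soy agar. Colonies counted after 16 h at 37 °C. Detection limit 100 CFU/mL. Two-way ANOVA with Dunnett's test.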

Enterococcus faecium [10] = assay: Antibacterial activity against Enterococcus faecium NR-28978 incubated for 18 to 20 hrs under aerobic condition by CLSI protocol based broth microdilution assay; type: functional; details: time hrs 18-20; outline: as §1
Enterococcus faecium [11] = assay: Antibacterial activity against Enterococcus faecium NR-32065 incubated for 18 to 20 hrs under aerobic condition by CLSI protocol based broth microdilution assay; type: functional; details: time hrs 18-20; outline: as §1
Enterococcus faecium [12] = assay: Inhibition of carbonic anhydrase in Enterococcus faecium HM-965 assessed as antibacterial activity incubated for 18 to 20 hrs in presence of 5% CO2 by CLSI protocol based broth microdilution assay; details: time hrs 18-20
Outline: (§2)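 CLSI broth microdilution: inoculum about 5 × 10⁵ CFU/mL in trypticase soy broth with serial dilutions of agents. Paired plates incubated at 37 °C for 18–20 h, one set in ambient air ("normal"), the other under 5% CO₂. MIC is the lowest concentration completely inhibiting visible growth.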

Enterococcus faecalis [13] = assay: Inhibition of carbonic anhydrase in Enterococcus faecalis HM-334 assessed as antibacterial activity incubated for 18 to 20 hrs in presence of ambient air by CLSI protocol based broth microdilution assay; details: time hrs 18-20; outline: as §2
Enterococcus faecium [14] = assay: Inhibition of carbonic anhydrase in Enterococcus faecium NR-31972 assessed as antibacterial activity incubated for 18 to 20 hrs in presence of 5% CO2 by CLSI protocol based broth microdilution assay; details: time hrs 18-20; outline: as §2
Enterococcus faecium [15] = assay: Inhibition of carbonic anhydrase in Enterococcus faecium NR-31971 assessed as antibacterial activity incubated for 18 to 20 hrs in presence of ambient air by CLSI protocol based broth microdilution assay; details: time hrs 18-20; outline: as §2
Enterococcus faecium [16] = assay: Inhibition of carbonic anhydrase in Enterococcus faecium ATCC 700221 assessed as antibacterial activity incubated for 18 to 20 hrs in presence of 5% CO2 by CLSI protocol based broth microdilution assay; details: time hrs 18-20; outline: as §2
Enterococcus faecium [17] = assay: Inhibition of carbonic anhydrase in Enterococcus faecium HM-965 assessed as antibacterial activity incubated for 18 to 20 hrs in presence of ambient air by CLSI protocol based broth microdilution assay; details: time hrs 18-20; outline: as §2
Enterococcus faecium [18] = assay: Inhibition of carbonic anhydrase in Enterococcus faecium NR-31972 assessed as antibacterial activity incubated for 18 to 20 hrs in presence of ambient air by CLSI protocol based broth microdilution assay; details: time hrs 18-20; outline: as §2
[19] = Cytotoxicity against human Caco2 cells incubated for 2 hrs by MTS assay; type: cell-based; details: Caco-2 cells
Outline: (§3)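 Caco-2 cells maintained in DMEM with 10% FBS, non-essential amino acids and penicillin-streptomycin at 37 °C, 5% CO₂. Compound exposure for 2 h in serum-free medium at several concentrations; DMSO-matched controls. Viability expressed relative to DMSO controls (mean ± SD), and CC₅₀ derived.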

Caco-2 = assay: Cytotoxicity against human Caco2 cells at 128 ug/ml incubated for 2 hrs by MTS assay; type: cell-based; details: caco-2, 2 h, dose 128 µg/ml; outline: as §3
Enterococcus faecium [20] = assay: Inhibition of carbonic anhydrase in Enterococcus faecium NR-31971 assessed as antibacterial activity incubated for 18 to 20 hrs in presence of 5% CO2 by CLSI protocol based broth microdilution assay; details: time hrs 18-20; outline: as §2
Enterococcus faecium [21] = assay: Inhibition of carbonic anhydrase in Enterococcus faecium ATCC 700221 assessed as antibacterial activity incubated for 18 to 20 hrs in presence of ambient air by CLSI protocol based broth microdilution assay; details: time hrs 18-20; outline: as §2
Enterococcus faecalis [22] = assay: Inhibition of carbonic anhydrase in Enterococcus faecalis HM-334 assessed as antibacterial activity incubated for 18 to 20 hrs in presence of 5% CO2 by CLSI protocol based broth microdilution assay; details: time hrs 18-20; outline: as §2
Enterococcus faecalis [23] = assay: Antibacterial activity against Enterococcus faecalis NR-31970 incubated for 18 to 20 hrs under aerobic condition by CLSI protocol based broth microdilution assay; type: functional, organism-based; details: time hrs 18-20; outline: as §1
Enterococcus faecalis [24] = assay: Antibacterial activity against Enterococcus faecalis NR-31975 incubated for 18 to 20 hrs under aerobic condition by CLSI protocol based broth microdilution assay; type: functional, organism-based; details: time hrs 18-20; outline: as §1
Enterococcus faecium [25] = assay: Antibacterial activity against Enterococcus faecium ATCC 700221 by CLSI protocol based assay; type: functional; outline: as §1
[26] = Apparent permeability across apical to basolateral side in human Caco2 cells; type: ADME, cell-based; details: caco-2
Outline: (§4)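 Bi-directional Caco-2 monolayer permeability, run at Eurofins: donor at pH 6.5, receiver at pH 7.4, both A→B and B→A. Papp derived from receiver concentration at the end point, incubation time, monolayer area and mid-point donor concentration. Concentrations taken as peak areas.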

[27] = Apparent permeability across basolateral to apical side in human Caco2 cells; type: ADME, cell-based; details: caco-2; outline: as §4

SMILES | MIC (Enterococcus faecium [5]) [µg/mL] | MIC (Enterococcus faecium [7]) [µg/mL] | Activity (Enterococcus faecium [9]) | MIC (Enterococcus faecium [10]) [µg/mL] | MIC (Enterococcus faecium [12]) [µg/mL] | MIC (Enterococcus faecalis [13]) [µg/mL] | MIC (Enterococcus faecium [14]) [µg/mL] | MIC (Enterococcus faecium [15]) [µg/mL] | MIC (Enterococcus faecium [16]) [µg/mL] | MIC (Enterococcus faecium [17]) [µg/mL] | MIC (Enterococcus faecium [18]) [µg/mL] | MIC (Enterococcus faecium [20]) [µg/mL] | MIC (Enterococcus faecium [21]) [µg/mL] | MIC (Enterococcus faecalis [22]) [µg/mL] | other results
CC(=O)NC[C@H]1CN(c2ccc(N3CCOCC3)c(F)c2)C(=O)O1 [LINEZOLID] | 1 (≈ 2.96 µM) | 1 (≈ 2.96 µM) | Active | 1 (≈ 2.96 µM) | – | – | – | – | – | – | – | – | – | – | MIC (Enterococcus faecium [1]): 1 µg/mL (≈ 2.96 µM); MIC (Enterococcus faecium [2]): 0.5 µg/mL (≈ 1.48 µM); MIC (Enterococcus faecium [3]): 1 µg/mL (≈ 2.96 µM); MIC (Enterococcus faecium [4]): 0.5 µg/mL (≈ 1.48 µM); MIC (Enterococcus faecalis [6]): 0.5 µg/mL (≈ 1.48 µM); MIC (Enterococcus faecium [8]): 0.5 µg/mL (≈ 1.48 µM); MIC (Enterococcus faecium [11]): 0.25 µg/mL (≈ 0.741 µM)
NS(=O)(=O)c1nnc(NC(=O)CC2CCCCC2)s1 | 0.125 (≈ 0.411 µM) | 0.125 (≈ 0.411 µM) | – | 0.125 (≈ 0.411 µM) | > 64 | 0.03 | > 64 | 0.03 | > 64 | 0.06 | 0.06 | > 64 | 0.06 | > 64 | CC50 at 2 h [19]: > 128 µg/mL; Activity (Caco-2): Non-Toxic; Activity (Enterococcus faecalis [23]): Active; Activity (Enterococcus faecalis [24]): Active
CC(=O)Nc1nnc(S(N)(=O)=O)s1 [ACETAZOLAMIDE] | – | – | Active | – | > 64 | 2 | > 64 | 2 | > 64 | 2 | 2 | > 64 | 1 | > 64 | MIC (Enterococcus faecium [25]): 0.5 µg/mL (≈ 2.25 µM); Papp A→B [26]: 0.19 ×10⁻⁶ cm/s; Papp B→A [27]: 0.77 ×10⁻⁶ cm/s
